MT1-MMP act inh = MT1-MMP (human) activation inhibition | P50281 | HT1080 RFP-PRO-GFP cells, GFP/RFP ratio fluorescence, overnight; percent of plate control window, DMSO zero | GFP/RFP ratio change, % at 20 µM | hit rate 0.061% among 360,000;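 active = GFP/RFP ratio change of at least 30% with cell ATP level not reduced by more than half and red fluorescence within 50% of control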
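Material: RFP-PRO-GFP reporter HT1080 cells. Dosing: single-point 20 µM compound, 1% DMSO. Controls: DMSO and RFP-L50D-GFP cell wells. Timing: cells overnight before dosing, compound overnight, 37 °C, 5% CO2. Measure: GFP/RFP fluorescence ratio.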
H9c2 protect = modulators protecting cardiomyocytes from myocardial damage; protection from H2O2 cell death, % at 20 µM; hit rate 0.63% among 360,000; H9c2 cardiomyocytes, H2O2 injury protection, ATPLite, 2 h;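 active = compounds giving at least 50% protection of heart cells from peroxide-induced death in the single-dose screen, raw or plate-pattern-corrected value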;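 also: 0% = DMSO wells with peroxide and 100% = DMSO wells without peroxide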
Tn7 DDE FP = DD(E)-Tn7 binding inhibition, primary FP screen. P02675. FP displacement of FITC-Tn7 peptide from fibrin DD(E); 0% = median of compound wells per plate. inhibition, % at 8.3 µM. hit rate 0.13% among 370,000. AID 720508;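 active = inhibition above the mean of compounds falling within the control limits plus 3 SD of them, cut at about 14% in these data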;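 also: 0% = plate median of compound wells and 100% = 10 µM Aha-Tn7 peptide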
Target sequence (P02675 whole entry, looked up): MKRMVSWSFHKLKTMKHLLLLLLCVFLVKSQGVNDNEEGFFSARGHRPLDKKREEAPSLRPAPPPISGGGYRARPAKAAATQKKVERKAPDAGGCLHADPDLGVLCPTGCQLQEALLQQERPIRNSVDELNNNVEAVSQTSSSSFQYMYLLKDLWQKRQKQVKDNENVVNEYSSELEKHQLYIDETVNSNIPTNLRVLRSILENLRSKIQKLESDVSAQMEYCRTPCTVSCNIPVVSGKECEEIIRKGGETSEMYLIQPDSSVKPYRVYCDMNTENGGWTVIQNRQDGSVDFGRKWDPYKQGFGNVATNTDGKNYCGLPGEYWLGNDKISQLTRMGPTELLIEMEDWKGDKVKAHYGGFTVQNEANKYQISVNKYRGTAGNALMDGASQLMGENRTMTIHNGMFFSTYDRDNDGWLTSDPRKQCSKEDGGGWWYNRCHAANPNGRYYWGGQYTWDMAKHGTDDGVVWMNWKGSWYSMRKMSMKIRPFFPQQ
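system = human fibrin DD(E) protein | quantity = DD(E) 2 µM final | medium = Tris/NaCl/CaCl2 buffer, pH 7.8 | also added = labelled Tn7 tracer, 0.1 µM | compound dosing = single point at 8.3 µM | timing = compound with protein 10 min, then 3 h after probe, room temperature | signal = FP measurement | benchmarks = Aha-Tn7 high control | repeats = one replicate per compound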
DAGLB inhibitor = diacylglycerol lipase beta (human) inhibition | inhibition, % at 5.17 µM | hit rate 0.059% among 340,000 | AID 504411 | Q8NCG7 | HEK293T DAGLB membrane lysate, EnzChek fluorogenic substrate; in the data active = inhibition above about 34%;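 also: 0% = enzyme with vehicle and 100% = wells lacking enzyme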
TAG inh = inhibitors of triacylglycerol accumulation; H9c2 cells, Nile Red lipid (TAG) fluorescence; cells loaded with 200 µM oleic acid; hit rate 0.66% among 230,000; inhibition, % at 12.5 µM;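 active = pattern-corrected inhibition of lipid staining of at least 50% with the nuclear-stain viability signal not falling by more than 50%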;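 also: 0% = DMSO wells and 100% = triacsin C control wells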
DDE Tn6 FP inh = inhibitors of Tn6 peptide binding to human fibrin DD(E); P02675; Fibrin DD(E) TRITC-Tn6 fluorescence polarization displacement; inhibition, % at 8.3 µM; hit rate 0.21% among 370,000; AID 720509;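 active = inhibition above a per-campaign cutoff: mean of compounds within control limits plus 3 SD, cut at about 15% in these data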;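 also: 0% = median of all compound wells on the plate and 100% = blocking peptide control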
TAG conf = confirmation of triacylglycerol accumulation inhibitors. shares compounds with TAG inh. H9c2 lipid accumulation, Nile Red fluorescence; cells loaded with 200 µM oleic acid. inhibition, % at 12.5 µM. hit rate 71% among 990. AID 651629;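 active = mean inhibition across replicates of 40% or more; inactive = mean inhibition below 40%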;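 also: plate controls were DMSO only wells for no effect and Triacsin C treated wells for full effect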
* marks the source's active call; other numbers are inactive results. An excerpt weighted towards active compounds, which were near 1.4% of everything screened.

For COc1ccc(S[C@]2(C(=O)N3CCN(c4ncccn4)CC3)CC(=O)N(C(=O)CCc3ccccc3)[C@@H]2c2ccc(OC)cc2)cc1 the results were Tn7 DDE FP 2 and DDE Tn6 FP inh 3.
For CCOC(=O)C(=O)N(C)c1c(CC)nc2c(OCCC3CCCCC3)cccn12 the results were MT1-MMP act inh 1, H9c2 protect 2, Tn7 DDE FP -6, TAG inh 119*, DDE Tn6 FP inh 10 and TAG conf 7.
CCN(CC)S(=O)(=O)c1ccc(N/N=C/c2cc(OC)c(OC)cc2OC)nc1 was read as MT1-MMP act inh 11, H9c2 protect 3, Tn7 DDE FP 4, DAGLB inhibitor -1 and DDE Tn6 FP inh 8.
`O=C(CSc1nc2ccccc2o1)NCC(=O)c1ccccc1` gave MT1-MMP act inh 4, H9c2 protect 10, Tn7 DDE FP 3, DAGLB inhibitor -3, TAG inh -3 and DDE Tn6 FP inh 1.
For O=C1C(Cl)=C(NCc2ccco2)C(=O)c2ccccc21 the results were MT1-MMP act inh -3, H9c2 protect -20, Tn7 DDE FP 6, DAGLB inhibitor 10, TAG inh 65*, DDE Tn6 FP inh 4 and TAG conf 46*.
Screening COC(=O)C1=C(C)N(Cc2ccccc2)C(=NCc2cccc(Cl)c2)N[C@H]1c1ccccc1 returned MT1-MMP act inh -3, H9c2 protect -10, DAGLB inhibitor -2 and TAG inh 38.
CCOc1cc(CNc2ccc3c(c2)OCCO3)cc(Br)c1OCC was read as MT1-MMP act inh 12, H9c2 protect 9, Tn7 DDE FP 1, DAGLB inhibitor -5, TAG inh 53*, DDE Tn6 FP inh 8 and TAG conf 53*.
For Cc1ccc(Cn2c(C(C)Nc3nc(-c4ccc(Cl)c([N+](=O)[O-])c4)cs3)nc3cc(C(F)(F)F)ccc32)cc1 (centres undefined) the results were MT1-MMP act inh -1, H9c2 protect -17, Tn7 DDE FP 0, DAGLB inhibitor -12, TAG inh 70*, DDE Tn6 FP inh -2 and TAG conf 71*.
COc1ccc(C(CCN2CCOCC2)c2c(OC)cc(OC)c3c(C)cc(=O)oc23)cc1 (centres undefined) was read as MT1-MMP act inh 8, H9c2 protect 6, Tn7 DDE FP -2, DAGLB inhibitor -3, TAG inh 9 and DDE Tn6 FP inh -4.
For CCCCCc1ccc(-c2cn(Cc3ccc(C(=O)c4ccccc4)cc3)nn2)cc1 the results were MT1-MMP act inh -17, H9c2 protect -20, Tn7 DDE FP 4, DAGLB inhibitor -4, TAG inh 61*, DDE Tn6 FP inh 2 and TAG conf 51*.
O=C(Cc1coc2ccc3ccccc3c12)Nc1nccs1 was read as MT1-MMP act inh -4, H9c2 protect -10, Tn7 DDE FP -4, DAGLB inhibitor -1, TAG inh 52*, DDE Tn6 FP inh 0 and TAG conf 43*.
COCCN1Cc2cccc(C(=O)Nc3ccc(-c4nc5ccccc5[nH]4)cc3)c2C1=O was read as MT1-MMP act inh -5, H9c2 protect 0, Tn7 DDE FP 2, DAGLB inhibitor 0 and DDE Tn6 FP inh 10.
Screening COC(=O)c1ccc(NC(=O)COc2ccc(C3C(C#N)=C(N)Oc4c3ccc3ccccc43)cc2OC)cc1 (centres undefined) returned MT1-MMP act inh -8, H9c2 protect 0, Tn7 DDE FP -8, DAGLB inhibitor 2, TAG inh 50*, DDE Tn6 FP inh -1 and TAG conf 24.
Screening Cc1cc(N/N=C/c2cccc(Cl)c2)nc(-n2nc(C)cc2C)n1 returned MT1-MMP act inh 0, H9c2 protect 10, Tn7 DDE FP -5, DAGLB inhibitor -3, TAG inh 53*, DDE Tn6 FP inh -4 and TAG conf 41*.
Screening Cn1cc(CN2CCC(C(=O)NC(c3ccc(F)cc3)c3ccc4ccccc4n3)CC2)c2ccccc21 (centres undefined) returned MT1-MMP act inh -4, H9c2 protect -29, Tn7 DDE FP 2, TAG inh 103*, DDE Tn6 FP inh 1 and TAG conf 98*.
For O=C(Nc1sc2c(c1-c1nc3ccccc3[nH]1)CCCC2)C1CCCC1 the results were MT1-MMP act inh -7, H9c2 protect 0, Tn7 DDE FP 1, DAGLB inhibitor -4, TAG inh 58*, DDE Tn6 FP inh 0 and TAG conf 60*.
O=C(Nc1ccc(N2C(=O)CC3(CCCCC3)C2=O)c(Cl)c1)c1ccccn1 was read as Tn7 DDE FP 2 and DDE Tn6 FP inh -1.
CC1(c2nnnn2C2CCCCC2)CCCC(=O)N1CCc1ccc(O)cc1 (centres undefined) was read as Tn7 DDE FP 0 and DDE Tn6 FP inh -1.
Cn1nc(-c2ccccc2)c(N2CCCCC2)cc1=O was read as MT1-MMP act inh 1, H9c2 protect -3, Tn7 DDE FP 0, DAGLB inhibitor -2, TAG inh -52 and DDE Tn6 FP inh 1.
CCOc1ccccc1NC(=O)c1cccc(NC(=O)c2ccco2)c1 was read as MT1-MMP act inh -5, H9c2 protect 14, Tn7 DDE FP 2, DAGLB inhibitor -1, TAG inh 79*, DDE Tn6 FP inh 6 and TAG conf 82*.
For COc1cc(/C=C/c2ccc(O)cc2)cc(OC)c1 the results were MT1-MMP act inh 4, H9c2 protect -8, Tn7 DDE FP 1, DAGLB inhibitor -2 and DDE Tn6 FP inh -3.
CCOc1cc2c(cc1O)CCC1C2CCC2(C)C(O)CCC12 (centres undefined) was read as MT1-MMP act inh 13, H9c2 protect 3, Tn7 DDE FP 4, DAGLB inhibitor 0, TAG inh 73*, DDE Tn6 FP inh 6 and TAG conf 57*.
Cc1ccc2nc(-c3ccc(NC(=O)CSc4nnc(Cc5cccs5)n4C)cc3)sc2c1 was read as Tn7 DDE FP 4 and DDE Tn6 FP inh -9.
`COC(=O)[C@@H](Cc1ccccc1)N(Cc1ccccc1)S(=O)(=O)N(Cc1ccccc1)[C@H](Cc1ccccc1)C(=O)OC` gave MT1-MMP act inh -4, H9c2 protect -3, Tn7 DDE FP 11, DAGLB inhibitor -29, TAG inh 12 and DDE Tn6 FP inh -2.
